From publication PMC6448596 (Cell reports, 2019)

Experiments:
HL60 cells = experiment: Proliferation assay; type: cell-based; conditions: Homo sapiens, HL-60, 72 h
How it was run: (§1)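 CellTiter-Glo, 5,000 cells/well. Cells received 0.1% DMSO or at least five two-fold dilutions of test compound (top 50 μM, final DMSO 0.1%), in triplicate wells and ≥2 biological replicates, for 72 h at 37°C. Reagent was added after equilibration to RT, with 30 min dark incubation before luminescence. Signals were normalized to DMSO wells and GI50 obtained by curve fitting. Curve error bars are SEM.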

K562 cells = experiment: Proliferation assay; type: cell-based; conditions: Homo sapiens, K562, 72 h
How it was run: as §1

THP-1 cells = experiment: Proliferation assay; type: cell-based; conditions: Homo sapiens, THP-1, 72 h
How it was run: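 THP-1 cells were grown in RPMI-1640 with 0.05 mM 2-mercaptoethanol and 10% FBS. Cells were plated 5,000/well with ≥5 two-fold dilutions of test compound (top 50 μM, 0.1% DMSO final), in triplicate wells with ≥2 biological replicates.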

HEL cells = experiment: Proliferation assay; type: cell-based; conditions: Homo sapiens, 72 h
How it was run: as §1

NOMO-1 cells = experiment: Proliferation assay; type: cell-based; conditions: Homo sapiens, NOMO-1, 72 h
How it was run: as §1

SET-2 cells = experiment: Proliferation assay; type: cell-based; conditions: Homo sapiens, SET-2, 72 h
How it was run: as §1

MA93 cells = experiment: Proliferation assay; type: cell-based; conditions: Homo sapiens, 72 h
How it was run: (§2)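 CellTiter-Glo at 2,000 cells/well. MA93 Ras and MA93 FLT3/ITD were maintained in IMDM/20% FBS. Parental MA93 received IMDM/20% FBS plus 10 ng/mL human SCF, TPO, FLT3L, IL3 and IL6. Dosing used ≥5 two-fold dilutions from 50 μM top, 0.1% DMSO final, in triplicate wells with ≥2 biological replicates. Plates ran 72 h at 37°C, followed by 30 min reagent incubation at RT in the dark. GI50 came from DMSO-normalized luminescence.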

MA93 FLT3-ITD cells = experiment: Proliferation assay; type: cell-based; conditions: Homo sapiens, 72 h
How it was run: as §2

MA93 Ras cells = experiment: Proliferation assay; type: cell-based; conditions: Homo sapiens, MA9.3RAS, 72 h
How it was run: as §2

RN2 cells = experiment: Proliferation assay; type: cell-based, murine; conditions: Mus musculus, 72 h
How it was run: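 Murine RN2 cells were seeded at 2,500/well and exposed to ≥5 two-fold dilutions (top 50 μM, 0.1% DMSO final) in triplicate wells, with ≥2 biological replicates, for 72 h. MTS reagent was added for 1.25 h at 37°C and absorbance read at 490 nm. Values were normalized to DMSO wells and GI50 fitted. Error bars are SEM.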

[1] = tested on: gene body transcription in MV4:11 cells; experiment: PRO-Seq; type: cell-based, human; conditions: MV4:11, 36 μM, 15, 30 or 60 min
How it was run: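 30 million MV4:11 cells were harvested 15, 30 or 60 min after test compound; 0.1% DMSO for 60 min was the reference. Cells were swollen on ice, lysed with 0.1% Triton/10% glycerol and Dounce-homogenized. Nuclei were stored at −80°C in 40% glycerol freezing buffer (2 × 10^7 nuclei/100 μl) and used for nuclear run-on. Beads were washed in high/medium/low salt; RNA was TRIzol-extracted.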

WDR5 [2] = target: T1, WDR5 (Homo sapiens, UniProt P61964); experiment: ChIP-PCR of WDR5 binding; type: cell-based; conditions: MV4:11, 36 μM, 4 h
How it was run: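 MV4:11 cells were treated 4 h with 36 μM test compound, its negative control or DMSO. They were cross-linked in 0.75–1% formaldehyde for 10 min at RT and quenched with 125 mM glycine. Cells were lysed in SDS/Triton formaldehyde lysis buffer. Chromatin from 6 million cells was used per IP, with anti-WDR5 (D9E1I) or IgG, followed by low-salt, high-salt, LiCl and TE washes. Signal is % input, biological triplicate, SEM.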

WDR5 [3] = target: T1, WDR5; experiment: Subcellular fractionation, WDR5 western blot; type: cell-based; conditions: MV4:11, 36 μM, 4 h
WDR5 [4] = target: T1, WDR5; experiment: 10-mer-Thr-FAM peptide TR-FRET competition assay; type: binding; conditions: relative to C3
MV4:11 cells = experiment: Proliferation assay; type: cell-based, human; conditions: Homo sapiens, MV4-11, 72 h, MV4:11, 3 days, mean with SEM
How it was run: as §1

Molm13 cells = experiment: Proliferation assay; type: cell-based; conditions: Homo sapiens, MOLM-13, 72 h
How it was run: as §1

MONO-Mac-6 cells = experiment: Proliferation assay; type: cell-based; conditions: Homo sapiens, MONO-MAC-6, 72 h
How it was run: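 MONO-MAC-6 cells were maintained in RPMI with 10% FBS, non-essential amino acids and OPI supplement. CellTiter-Glo used 5,000 cells/well and ≥5 two-fold dilutions from 50 μM (0.1% DMSO final), in triplicate wells with ≥2 biological replicates, over 72 h at 37°C.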

GDM-1 cells = experiment: Proliferation assay; type: cell-based; conditions: Homo sapiens, GDM-1, 72 h
How it was run: as §1

[5] = tested on: gene expression in MV4:11 cells; experiment: RNA-Seq; type: cell-based, human; conditions: MV4:11, 2 μM, 3 days
WDR5 [6] = target: T1, WDR5; experiment: ChIP-Seq of WDR5; type: cell-based; conditions: MV4:11, 2 μM, 4 h
How it was run: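 MV4:11 cells at 10^6/ml were treated 4 h with 2 μM test compound, negative control or 0.1% DMSO. Cells were concentrated to 4 × 10^6/ml in PBS, fixed in 1% formaldehyde for 10 min at RT and quenched with 125 mM glycine. They were lysed in 1% SDS FA buffer. Sheared chromatin was diluted to 0.1% SDS and immunoprecipitated overnight at 4°C with anti-WDR5 (D9E1I or 429A) or IgG on BSA-blocked protein-A agarose. Peaks were compared by normalized average read counts.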

[7] = tested on: p53 and p21 protein levels in MV4:11 cells; experiment: p53/p21 induction western blot; type: cell-based, human; conditions: MV4:11, 30 µM OICR-9429
How it was run: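 Treatment lasted 24 h with test compound or its negative control, at 2 μM in MV4:11 and 3 μM in Molm13. Comparators were 2 μM Nutlin-3 or 0.1% DMSO. Four million cells were PBS-washed and lysed 10 min on ice in Kischkel buffer. p53 and p21 were detected by western blot, with histone H3 as loading control.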

[8] = tested on: ribosome protein gene expression in MV4:11 cells; experiment: RT-qPCR quantification of RPG mRNA expression; type: cell-based, human; conditions: MV4:11, three days, 50 µM OICR-9429 (adjusted to relative GI50)
How it was run: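 Cells were lysed in Trizol and total RNA isolated on columns with DNase digestion. 1 μg RNA was reverse transcribed with MuLV reverse transcriptase in 20 μl, then diluted three-fold in nuclease-free water before qPCR.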

[9] = tested on: p53 turnover in MV4:11 cells; experiment: Cycloheximide; type: cell-based, human; conditions: MV4:11, 2 μM, 24 h before CHX
How it was run: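 Before the cycloheximide chase, MV4:11 cells were pretreated 24 h with 2 μM test compound, 2 μM Nutlin-3 as comparator, or DMSO only. p53 was then followed by immunoblot.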

GI50 (HL60 cells)	GI50 (K562 cells)	GI50 (THP-1 cells)	GI50 (MV4:11 cells)	GI50 (Molm13 cells)	Compound	GI50 (HEL cells)	GI50 (NOMO-1 cells)	GI50 (SET-2 cells)	GI50 (MA93 cells)	GI50 (MA93 FLT3-ITD cells)	GI50 (MA93 Ras cells)	GI50 (RN2 cells)	also measured
> 50 µM	> 50 µM	> 50 µM	–	–	COc1cc(CNC(=O)c2ccc(F)c(CNC3=NCCN3)c2)cc(OC)c1 [Compound C3, 3-(((4,5-dihydro-1H-imidazol-2-yl)amino)methyl)-N-(3,5-dimethoxybenzyl)-4-fluorobenzamide]	> 50 µM	> 50 µM	> 50 µM	22.1 ± 3.6 µM	21.2 ± 2.11 µM	> 50 µM	8.65 ± 0.989 µM	increase in transcription [1]: no instances in which C3 promoted an increase in transcription; reduction in WDR5 binding at five loci (WDR5 [2]): > 10 fold; chromatin-bound WDR5 (P3 fraction) (WDR5 [3]): reduced the total amount of chromatin-bound WDR5
> 50 µM	> 50 µM	> 50 µM	> 50 µM	> 50 µM	COc1cc(CNC(=O)c2cccc(CNC3=NCCN3)c2F)cc(OC)c1 [Compound C3nc, 3-(((4,5-dihydro-1H-imidazol-2-yl)amino)methyl)-N-(3,5-dimethoxybenzyl)-2-fluorobenzamide]	> 50 µM	> 50 µM	> 50 µM	> 50 µM	> 50 µM	> 50 µM	> 50 µM	binding to WDR5 of negative control (WDR5 [4]): reduced affinity

More lines, now with the values behind:

Compound	GI50 (HL60 cells)	GI50 (K562 cells)	GI50 (THP-1 cells)	GI50 (MV4:11 cells)	GI50 (Molm13 cells)	GI50 (HEL cells)	GI50 (NOMO-1 cells)	GI50 (SET-2 cells)	GI50 (MA93 cells)	GI50 (MA93 FLT3-ITD cells)	GI50 (MA93 Ras cells)	GI50 (RN2 cells)	also measured
Cc1nc(F)ccc1-c1cc(C(=O)NCc2ccc(Cl)c(Cl)c2)ccc1Cn1ccn(C)c1=N [Compound C6nc, N-(3,4-dichlorobenzyl)-3-(6-fluoro-2-methylpyridin-3-yl)-4-((2-imino-3-methyl-2,3-dihydro-1H-imidazol-1-yl)methyl)benzamide]	> 50 µM	31.7 ± 2.45 µM	> 50 µM	42 ± 9.02 µM	> 50 µM	> 50 µM	> 50 µM	> 50 µM	30.3 ± 5.94 µM	26.2 ± 4.75 µM	> 50 µM	> 50 µM	GI50 (MONO-Mac-6 cells): > 50 µM; GI50 (GDM-1 cells): > 50 µM; effect on gene expression levels [5]: no significant effect on gene expression levels; WDR5 binding events on chromatin (WDR5 [6]): little impact on WDR5 binding
CN1CCN(c2ccc(-c3cccc(CN4CCOCC4)c3)cc2NC(=O)c2c[nH]c(=O)cc2C(F)(F)F)CC1 [OICR-9429, reference compound]	–	–	–	31 µM	–	–	–	–	–	–	–	–	p53 and p21 protein induction [7]: induced both p53 and p21; transcription of RPGs [8]: selectively inhibited the transcription of WDR5-bound RPGs
COc1ccc(C2=N[C@@H](c3ccc(Cl)cc3)[C@@H](c3ccc(Cl)cc3)N2C(=O)N2CCNC(=O)C2)c(OC(C)C)c1 [nutlin-3, reference compound]	–	–	–	–	–	–	–	–	–	–	–	–	p53 turnover in CHX chase [9]: increased the stability of p53
